≈ marks a conversion by molar mass, not a printed value.
Key:
Assay type in all cases: functional
[1] = test system: Nakaseomyces glabratus; assay: In vivo Evaluation of minimum inhibitory concentration against Torulopsis glabrata 78; settings: in the assay text read “In vitro” for “In vivo”
Procedure, shortened: (§1)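 Stocks are 800 μg/mL in 50% ethanol. Each plate gets 10 μL of inoculum at 10^5 cfu/mL. Incubation at 25 °C, 48 h for yeasts and 120 h for dermatophytes and molds. Organisms are ATCC strains or clinical isolates.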

[2] = test system: Rhodotorula mucilaginosa; assay: In vivo Evaluation of minimum inhibitory concentration against Rhodotorula rubra 16; settings: in the assay text read “In vitro” for “In vivo”; procedure, shortened: as §1
[3] = test system: Candida albicans; assay: In vivo evaluation of minimum inhibitory concentration against Candida albicans 406
Procedure, shortened: (§2)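 Broth macrodilution MIC following NCCLS M27-P, in RPMI-1640 buffered with 0.165 M MOPS. Fluconazole was dissolved in water and other drugs in DMSO. C. parapsilosis ATCC 22019 served as the reference strain in every run. MIC was the lowest concentration giving turbidity at or below the 80% inhibition standard.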

[4] = test system: Candida tropicalis; assay: In vivo Evaluation of minimum inhibitory concentration against Candida tropicalis 2.11; procedure, shortened: as §1
[5] = test system: Candida albicans; assay: In vivo evaluation of minimum inhibitory concentration against Candida albicans 60; procedure, shortened: as §2
[6] = test system: Rattus norvegicus; assay: In vivo evaluation of antifungal activity against vaginal candidosis in rat at dose 0.1 mg/kg on 15th day
Procedure, shortened: (§3)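 Groups of 10 female Wistar rats given estradiol 25 mg/kg sc on day -5, then vaginally inoculated with C. albicans on day 0. Infection is confirmed by culture of day-3 swabs. Compound is dosed orally once daily on days 3–5; controls get vehicle. Cure is scored by culture of vaginal swabs taken on days 10 and 15.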

[7] = test system: Rattus norvegicus; assay: In vivo evaluation of antifungal activity against vaginal candidosis in rat at dose 0.25 mg/kg on 10th day
Procedure, shortened: (§4)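 Groups of 10 female Wistar rats given estradiol 25 mg/kg sc on day -5, infected intravaginally with C. albicans by sterile swab on day 0; infection confirmed on day 3 by swab culture (TSB, then Sabouraud agar). Oral dosing once daily on days 3, 4, 5; vehicle controls. Vaginal swabs cultured on days 10 and 15; read-out % cured (culture-negative).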

[8] = test system: Rattus norvegicus; assay: In vivo evaluation of antifungal activity against vaginal candidosis in rat at dose 0.1 mg/kg on 10th day; procedure, shortened: as §3
[9] = test system: Rattus norvegicus; assay: In vivo evaluation of antifungal activity against vaginal candidosis in rat at dose 0.25 mg/kg on 15th day; procedure, shortened: as §4
[10] = test system: Kluyveromyces marxianus; assay: In vivo Evaluation of minimum inhibitory concentration against Candida pseudotropicalis 13; settings: Kluyveromyces marxianus; read-out: MIC; procedure, shortened: as §1
[11] = test system: Candida albicans; assay: […] Evaluation of minimum inhibitory concentration against Candida albicans 406; procedure, shortened: as §1
[12] = test system: Mus musculus; assay: In vivo evaluation of % survival rate after peroral administration on 7th day at dose 20 mg/kg; settings: route oral
[13] = test system: Mus musculus; assay: In vivo evaluation of % survival rate after peroral administration on 5th day at dose 10 mg/kg; settings: route oral
[14] = test system: Kluyveromyces marxianus; assay: In vitro evaluation of minimum inhibitory concentration against Candida pseudotropicalis 13; settings: Kluyveromyces marxianus; read-out: MIC; procedure, shortened: as §1
[15] = test system: Rhodotorula mucilaginosa; assay: In vitro evaluation of minimum inhibitory concentration against Rhodotorula rubra 16; settings: Rhodotorula mucilaginosa; read-out: MIC; procedure, shortened: as §1
[16] = test system: Mus musculus; assay: In vivo evaluation of % survival rate after peroral administration on 5th day at dose 5 mg/kg; settings: route oral
[17] = test system: Mus sp.; assay: In vivo evaluation of % survival rate after peroral administration on 5th day at dose 2.5 mg/kg; settings: Mus sp., po
[18] = test system: Candida albicans; assay: […] Evaluation of minimum inhibitory concentration against Candida albicans 60; procedure, shortened: as §1
[19] = test system: Mus musculus; assay: In vivo evaluation of % survival rate after peroral administration on 3rd day at dose 10 mg/kg; settings: route oral
[20] = test system: Mus musculus; assay: In vivo evaluation of % survival rate after peroral administration on 9th day at dose 10 mg/kg; settings: route oral
[21] = test system: Mus sp.; assay: In vivo evaluation of % survival rate after peroral administration on 3rd day at dose 2.5 mg/kg; settings: Mus sp., po
[22] = test system: Mus musculus; assay: In vivo evaluation of % survival rate after peroral administration on 3rd day at dose 20 mg/kg; settings: route oral
[23] = test system: Mus musculus; assay: In vivo evaluation of % survival rate after peroral administration on 7th day at dose 10 mg/kg; settings: route oral
[24] = test system: Nakaseomyces glabratus; assay: In vitro evaluation of minimum inhibitory concentration against Torulopsis glabrata 78; settings: Nakaseomyces glabratus; read-out: MIC; procedure, shortened: as §1
[25] = test system: Rattus norvegicus; assay: In vivo evaluation of antifungal activity against vaginal candidosis in rat at dose 0.5 mg/kg on 10th day
Procedure, shortened: (§5)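 Female Wistar rats, 10 per group, received estradiol 25 mg/kg sc on day -5. On day 0 they were infected intravaginally with C. albicans by sterile swab. Infection was confirmed on day 3 by culturing the swab in TSB and then on Sabouraud agar. Oral dosing was once daily on days 3, 4 and 5; controls got vehicle only. Vaginal swabs taken on days 10 and 15 were cultured and read the next day.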

[26] = test system: Mus musculus; assay: In vivo evaluation of % survival rate after peroral administration on 9th day at dose 5 mg/kg; settings: route oral
[27] = test system: Rattus norvegicus; assay: In vivo evaluation of antifungal activity in against vaginal candidosis in rat at dose 0.25 mg/kg on 10th day; procedure, shortened: as §4
[28] = test system: Mus musculus; assay: In vivo evaluation of % survival rate after peroral administration on 9th day at dose 20 mg/kg; settings: route oral
[29] = test system: Rattus norvegicus; assay: In vivo evaluation of antifungal activity against vaginal candidosis in rat at dose 0.5 mg/kg on 15th day; procedure, shortened: as §5
[30] = test system: Mus musculus; assay: In vivo evaluation of % survival rate after peroral administration on 7th day at dose 5 mg/kg; settings: route oral
[31] = test system: Mus sp.; assay: In vivo evaluation of % survival rate after peroral administration on 9th day at dose 2.5 mg/kg; settings: Mus sp., po
[32] = test system: Mus sp.; assay: In vivo evaluation of % survival rate after peroral administration on 7th day at dose 2.5 mg/kg; settings: Mus sp., po
[33] = test system: Candida tropicalis; assay: In vitro evaluation of minimum inhibitory concentration against Candida tropicalis 2.11; settings: Candida tropicalis; read-out: MIC; procedure, shortened: as §1
[34] = test system: Mus musculus; assay: In vivo evaluation of % survival rate after peroral administration on 3rd day at dose 5 mg/kg; settings: route oral
[35] = test system: Mus musculus; assay: In vivo evaluation of % survival rate after peroral administration on 5th day at dose 20 mg/kg; settings: route oral

For `C[C@H]1N(C(=O)c2ccc(C(F)(F)F)cc2)C[C@H](O)O[C@@]1(Cn1cncn1)c1ccc(F)cc1F` (stereo in doubt; (-)-39a), the MIC [1] was greater than 80 mg/L, the MIC [2] was greater than 80 mg/L and the MIC [3] was 1.25 mg/L (≈ 2.59 µM). The MIC [4] was 40 mg/L (≈ 82.9 µM), the MIC [5] was 2.5 mg/L (≈ 5.18 µM) and the Cure rate [6] was 50%. For the same compound, the Cure rate [7] was 95%, the Cure rate [8] was 30% and the Cure rate [9] was 100%. For the same compound, the MIC [10] was 20 mg/L (≈ 41.5 µM).

`OC(Cn1cncn1)(Cn1cncn1)c1ccc(F)cc1F` [FLUCONAZOLE] was tested, and the MIC [11] was 2.5 mg/L (≈ 8.16 µM), the survival at 20 mg/kg [12] was 98% and the survival at 10 mg/kg [13] was 100%. The MIC [14] was 80 mg/L (≈ 261 µM), the MIC [15] was greater than 80 mg/L and the survival at 5 mg/kg [16] was 100%. The survival at 2.5 mg/kg [17] was 100%, the MIC [18] was 2.5 mg/L (≈ 8.16 µM) and the survival at 10 mg/kg [19] was 100%. It also gave a survival at 10 mg/kg [20] of 60%, a survival at 2.5 mg/kg [21] of 100% and a survival at 20 mg/kg [22] of 100%. For the same compound, the survival at 10 mg/kg [23] was 80%, the MIC [24] was greater than 80 mg/L and the Cure rate [25] was 20%. It also gave a Cure rate [9] of 25%, a survival at 5 mg/kg [26] of 40% and a Cure rate [27] of 10%. For the same compound, the survival at 20 mg/kg [28] was 75%, the Cure rate [29] was 20% and the survival at 5 mg/kg [30] was 90%. For the same compound, the survival at 2.5 mg/kg [31] was 70%, the survival at 2.5 mg/kg [32] was 95% and the MIC [33] was 80 mg/L (≈ 261 µM). It also gave a survival at 5 mg/kg [34] of 100% and a survival at 20 mg/kg [35] of 100%.

From ChEMBL document CHEMBL1128448, “Synthesis and antifungal activity of new azole derivatives containing an N-acylmorpholine ring” (1995)
